Data on 39 compounds can be found in ChEMBL document CHEMBL4513216, “Probing the Open Global Health Chemical Diversity Library for Multistage-Active Starting Points for Next-Generation Antimalarials” (ACS Infect Dis, 2020).

The series can be described thus: Toxicity liver stage against HepG2, at 10uM. The class given is cell-based. More on the design: test concentration 10 uM, cell line HepG2-A16-CD81EGFP. The settings on record: human, HepG2-A16-CD81EGFP cells; read-out: INHIBITION
Summed up: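 Uninfected HepG2-A16-CD81EGFP cells, 3 × 10^3 per well, 1536-well, plated on prespotted compound at 10 μM final, parasite-free screening media added to match infected plates; puromycin 10 μM positive, DMSO 0.5% negative; run in parallel with 48 h PbLuc assay at 37 °C, 5% CO2; viability by CellTiter-Glo luminescence, normalized to controls.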
For `COc1ccc2c(c1)c(C(=O)Nc1nnn[nH]1)cn2C(C)C`, the cytotoxicity at 10 µM is -57.8%.
To `CCS(=O)(=O)N1CCn2c(COCC3CCOCC3)cnc2C1C` (centres undefined) belongs 11%; to `CN1CCOCC12CCN(Cc1nccs1)CC2`, 6.46%.
The same measure for `O=c1cc(CN2CCCC2)nc2n1CCCN(Cc1ccco1)C2`: 4.01%; for `COCCC(=O)N1CC[C@H]2C(=O)N(c3ccsc3)CCO[C@H]2C1`: 10.4%; for `CC(C)C(=O)N1CCCC12CCN(C(=O)c1ccno1)C2` (centres undefined): 7.49%.
The same measure for `CN1CCN(c2ncc3c(=O)n(-c4cccc(F)c4)c(=O)[nH]c3n2)CC1`: -8.85%.
`CC(C)NC(=O)C1CN(C(=O)c2ccc(F)cc2)CC12CCOCC2` (centres undefined): the cytotoxicity at 10 µM worked out at 1.08%.
For `CC(C)n1cc(S(=O)(=O)N2CCCCC2)cn1`, the cytotoxicity at 10 µM came to 2.53%.
The same measure for `OCCN1CCC(c2csc(Nc3cnccn3)n2)CC1`: -4.26%; for `O=C(C1CCCC1)N1CCCC([C@@H]2C[C@H](C(F)F)n3ncnc3N2)C1` (some centres undefined): 4.54%.
The same measure for `CSCC(C)(O)CNC(=O)c1cccc(Cl)c1Cl` (centres undefined): 0.126%; for `CC(C)Cc1noc(CN2CCN(C(=O)c3cccs3)CC2)n1`: -14.3%; for `O=C(COCC1CC1)Nc1ccn(Cc2cccc3cccnc23)n1`: 13.9%.
Regarding `CC(C)C(=O)NS(=O)(=O)c1ccc(F)c(C(F)(F)F)c1`, the cytotoxicity at 10 µM was -2.32%.
The same measure for `CS(=O)(=O)N1CCc2c(cccc2NC(=O)CC(F)(F)F)C1`: 5.06%; for `Cc1cccc(N2CCC3(CCCN3Cc3cn(C)nc3C)CC2)n1`: -4.78%.
To `CCc1nc(CN2CC[C@@](O)(CCOC)[C@H](C)C2)cs1` belongs 10%; to `COc1ccc2c(=O)n(CC3CCCN(C)C3)ccc2c1OC` (centres undefined), -0.391%; to `CCc1nccc(CN2CCCC(CNC(=O)c3ccccn3)C2)n1` (centres undefined), 4.63%.
Regarding `CC(C)c1cc(NCC(O)c2ccncc2)n2nccc2n1` (centres undefined), the cytotoxicity at 10 µM is -1.8%.
The same measure for `O=C(c1cccc(-n2cccn2)c1)N1CCCOC(Cn2cccn2)C1` (centres undefined): -6.58%.
In the case of `CCN1CCC(CC(=O)N(C)C(C)c2cncs2)CC1` (centres undefined), the cytotoxicity at 10 µM was determined as 6.05%.
The same measure for `CCc1cc(NCCc2cnccn2)n2nc(C)c(C)c2n1`: 5.18%; for `CCCc1noc(CCC(=O)N2CCCC2c2ccc(OC)cc2)n1` (centres undefined): -0.403%; for `CC(C)c1ncc2c(n1)CN(CC(=O)Nc1ccc(Cl)cn1)CC2`: -1.4%.
`CC(Cn1cccn1)NC(=O)Cc1csc(C(C)C)n1` (centres undefined): the cytotoxicity at 10 µM was -8.57%.
To `Cc1cc(NC(=O)CN2CCCC2c2noc(C)n2)n(C(C)(C)C)n1` (centres undefined) belongs 1.53%; to `Cc1cnn(CC2CN(Cc3ccccn3)CCO2)c1` (centres undefined), -2.84%; to `c1ccc(-n2ncc(CN3CCCC(Cn4cncn4)C3)n2)cc1` (centres undefined), -6.04%.
To `c1ccc(-n2cc(CN3CCCCC3Cn3cncn3)nn2)cc1` (centres undefined) belongs -14.2%; to `O=C(CCc1c(F)cccc1F)NS(=O)(=O)c1ccc2c(c1)OCCO2`, -4.71%; to `COCc1nc(C(=O)N2CCCC2c2cc(C)on2)cs1` (centres undefined), -5.83%.
To `Cn1cnc2c1C(C(=O)N1CCCC1)N(CC1CC1)CC2` (centres undefined) belongs 6.37%; to `CC(C)NC(=O)N1CC[C@@H](N(C)C)[C@@H]1Cc1ccccc1`, 9.82%.
For `COCCN1CC[C@H](O)[C@@H]1Cc1ccccc1`, the cytotoxicity at 10 µM is -10%.
Turning to `COCCNC(=O)[C@H]1CC[C@@H]2[C@@H](CCN2c2ncc(F)cn2)O1`, the cytotoxicity at 10 µM is -2.25%.
As to `COCCNC(=O)[C@@H]1CC[C@@H]2[C@@H](CCN2c2ncc(F)cn2)O1`, the cytotoxicity at 10 µM was -0.554%.
The same measure for `Cc1noc(C)c1CN1C[C@H]2CC[C@@H](C1)N(Cc1cc(F)cc(F)c1)C2`: -11.9%.
